Results on 1 compound are retold here after ChEMBL document CHEMBL4680166, “Dual-functional conjugates improving cancer immunochemotherapy by inhibiting tubulin polymerization and indoleamine-2,3-dioxygenase” (Eur J Med Chem, 2020).

Data set [1] can be described thus: Toxicity in BALB/c nude mouse transfected with human HeLa cells assessed as kidney damage at 30 mg/kg/day, iv for 21 days by H&E staining based immunohistochemistry. The format is organism-based. Particulars: in vivo, 504 h, time 21 day. A digest of the protocol: (§1)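 HeLa xenografts were grown s.c. in male BALB/c nude mice, which received i.v. tail-vein doses once daily for 21 days in Tween 80/saline vehicle, with saline controls. After 3 weeks the mice were sacrificed. Organs from one mouse per group were fixed in 4% paraformaldehyde, paraffin-embedded and sectioned. Sections were dewaxed, stained with Harris hematoxylin and eosin-phloxine, and examined microscopically for histopathologic changes.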

Data set [2] has as its system HeLa. The experiment in a line: Induction of cell cycle arrest in human HeLa cells assessed as accumulation at G2/M phase at 0.5 uM measured after 24 hrs by propidium iodide/RNAse staining based flow cytometry (reference value: 10.7%). The format is functional.
The target of a further data set is Tubulin (Homo sapiens) (UniProt P68371+Q9H4B7+P0DPH7+P68366+Q13509+Q71U36+P04350+Q3ZCM7+P07437+P68363+Q9BQE3+Q6PEY2+Q13885+Q9BVA1+Q9BUF5). In words: Inhibition of tubulin polymerization in human HeLa cells assessed as disruption of microtubule network organization measured after 24 hrs by DAPI staining based immunofluorescence method. The data set is classed as cell-based. To be noted: dose 0.1-0.5 µM. A digest of the protocol:
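HeLa cells in six-well plates were treated 24 h. Fixed in 4% paraformaldehyde (37 °C, 15 min), permeabilised with 0.5% Triton X-100 and blocked with 10% goat serum. Incubated with α-tubulin primary antibody overnight, then fluorescent secondary antibody 1 h, with DAPI for nuclei. Imaged by confocal microscopy.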

Data set [3] in a line: Toxicity in BALB/c nude mouse […] with human HeLa cells assessed as body weight changes at 15 mg/kg/day, iv for 21 days. The format is organism-based. To be noted: in vivo, 504 h, time 21 day.
Data set [4] can be described thus: Toxicity in BALB/c nude mouse transfected with human HeLa cells assessed as spleen damage at 30 mg/kg/day, iv for 21 days by H&E staining based immunohistochemistry. The format is organism-based. Particulars: in vivo, 504 h, time 21 day. A digest of the protocol:
as §1

Data set [5] deals with HeLa. The experiment in a line: Antitumor activity against human HeLa cells xenografted in BALB/c mouse assessed as inhibition of tumor volume at 30 mg/kg/day, iv administered for 21 days by caliper analysis. The data set is classed as functional. To be noted: 504 h, time 21 day. A digest of the protocol: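 Male BALB/c nude mice, five weeks old, 18-22 g. Inoculated subcutaneously in the right armpit with 1 × 10⁷ HeLa cells/0.1 mL. At 120-150 mm³, randomized to four groups of five. Once-daily tail-vein injection for 21 days in Tween 80/physiological saline; controls received saline. Tumor volume measured every 2 days by caliper, V = AB²/2.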

Data set [6] relates to HeLa. The experiment in a line: Induction of intracellular reactive oxygen species generation in human HeLa cells at 0.5 uM measured after 24 hrs by DCFH-DA staining based flow cytometry relative to CA-4. The data set is classed as functional.
In data set [7] the test system is HeLa. The experiment in a line: Potency index, ratio of CA-4 IC50 to test compound IC50 for anticancer activity against human HeLa cells after 72 hrs by MTT assay. The data set is classed as functional.
Data set [8] is described as follows: Toxicity in BALB/c nude mouse transfected with human HeLa cells assessed as heart damage at 15 mg/kg/day, iv for 21 days by H&E staining based immunohistochemistry. Particulars: in vivo, 504 h, time 21 day. The data set is classed as organism-based. An outline of the steps:
(§2)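 After 3 weeks of daily iv dosing of HeLa-xenografted nude mice, organs were taken from one mouse per group. Fixed in 4% paraformaldehyde, paraffin-embedded and sectioned. Stained with Harris hematoxylin and eosin-phloxine, then examined microscopically for histopathology.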

Data set [9] in a line: Toxicity in BALB/c nude mouse transfected with human HeLa cells assessed as body weight changes at 30 mg/kg/day, iv for 21 days. Particulars: in vivo, 504 h, time 21 day. The format is organism-based. A digest of the protocol:
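Five-week-old male BALB/c nude mice (18-22 g) were inoculated s.c. in the right armpit with HeLa cells (1 × 10⁷ cells/0.1 mL/mouse). At a tumour volume of 120-150 mm³, mice were randomised, five per group. Dosing was i.v. via the tail vein once daily for 21 days, in Tween 80/physiological saline; controls got an equal volume of saline. Body weight was recorded every 2 days.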

The nature of data set [10]: Toxicity in BALB/c nude mouse transfected with human HeLa cells assessed as liver damage at 30 mg/kg/day, iv for 21 days by H&E staining based immunohistochemistry. To be noted: in vivo, 504 h, time 21 day. The data set is classed as organism-based. An outline of the steps: as §1
Data set [11] relates to HeLa. The experiment in a line: Inhibition of IDO1 expression in hIFNgamma-stimulated human HeLa cells assessed as decrease in kynurenine production at 0.1 uM measured after 48 hrs by reverse-phase HPLC analysis. The format is functional. An outline of the steps: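 HeLa cells were given fresh L-tryptophan-containing medium with hIFN-γ (25 ng/mL) plus compound for 48 h. Collected cells were treated with 20% trichloroacetic acid and centrifuged. Supernatant analysed by reversed-phase HPLC (ODS column, acetonitrile/water, 1.0 mL/min, […]).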

The nature of data set [12]: Antitumor immunity against IFN-gamma stimulated human HeLa cells co-cultured with PHA-M-stimulated human PBMC cells assessed as induction of CD3+ T cell proliferation at 0.1 uM preincubated for 2 days measured after co-culturing with PBMC for 6 days by flow cytometry (reference value: 6 to 6.2%). The data set is classed as functional. To be noted: time 8 day.
Data set [13] in a line: Toxicity in BALB/c nude mouse transfected with human HeLa cells assessed as lung damage at 15 mg/kg/day, iv for 21 days by H&E staining based immunohistochemistry. The data set is classed as organism-based. To be noted: in vivo, 504 h, time 21 day. An outline of the steps:
as §2

Another data set deals with HUVEC. In words: Cytotoxicity against HUVEC cells assessed as inhibition of cell proliferation measured after 72 hrs by MTT assay. To be noted: Homo sapiens. The data set is classed as cell-based. An outline of the steps:
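Cells (A549, PC-3, HeLa, HUVEC) grown in DMEM with 10% FBS at 37 °C, 5% CO₂. Seeded at 5 × 10⁴ cells/well and allowed 24 h to attach, then exposed 72 h to a concentration series from DMSO stocks. MTT was added for 4 h and formazan dissolved in DMSO, read at 490 nm. Survival taken relative to untreated control. IC50 by Bliss method, three repeats.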

The subject of data set [14] is HeLa. In words: Inhibition of IDO1 expression in hIFNgamma-stimulated human HeLa cells at 0.5 uM measured after 24 hrs by western blot assay. The data set is classed as functional. A digest of the protocol: (§3)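 HeLa cells were treated 24 h at 37 °C and lysed in buffer containing PMSF. Protein quantified by BCA, equal amounts separated by SDS-PAGE and transferred to nitrocellulose. Blocked in 5% milk, primary antibodies overnight at 4 °C, peroxidase secondary 2 h at 25 °C. Detection by chemiluminescence, β-actin as loading control.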

For data set [15], the system named is HeLa. In words: Induction of apoptosis in human HeLa cells assessed as necrotic cells at 0.5 uM measured after 24 hrs by Annexin-V-FITC and PI staining based flow cytometry (reference value: 0.956%). The format is functional. A digest of the protocol:
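HeLa cells were treated 24 h, washed twice in PBS and resuspended in binding buffer. Stained with annexin V-FITC and PI for 30 min in the dark at room temperature, then analysed by flow cytometry.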

The test system of data set [16] is HeLa. In words: Induction of apoptosis in human HeLa cells assessed as down regulation of Bcl-2 protein expression at 0.5 uM measured after 24 hrs by western blot analysis. The format is functional, cell-based. An outline of the steps: as §3
The test system of data set [17] is HeLa. The experiment in a line: Inhibition of cell migration in human HeLa cells at 0.5 uM measured after 24 hrs by wound healing assay (reference value: 61%). The format is functional. A digest of the protocol: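 Confluent HeLa monolayers were scratched with a pipette tip and washed with ice-cold PBS. Incubated 24 h at 37 °C in DMEM/10% FBS containing compound. Wounds were photographed at 0 and 24 h and migration distance measured manually.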

The test system of data set [18] is HeLa. The experiment in a line: Induction of intracellular reactive oxygen species generation in human HeLa cells at 0.5 uM measured after 24 hrs by DCFH-DA staining based flow cytometry (reference value: 6.47%). The format is functional.

Activity calls are given as the source filed them. The calls are words filed in the database; no cut-off is given here.

As for `COc1ccc(/C=C\c2cc(OC)c(OC)c(OC)c2)cc1OC(=O)c1cccc(Cn2cc(CCOC(=O)[C@H](N)Cc3cn(C)c4ccccc34)nn2)c1`, the Activity result in [1] was “Non-Toxic”; with HeLa [2], 76.27%; in data set [3], “Non-Toxic”; in data set [4], “Non-Toxic”; in data set [8], “Non-Toxic”; in data set [9] it was “Non-Toxic”. The Activity entry in data set [10] is “Non-Toxic”; in data set [12] it was 40.3%; in [13] it was “Non-Toxic”; in the data set on HeLa [15] it was 0.637%; with HeLa [18], 49.7%. Besides, at Tubulin (Homo sapiens), the inhibition entry was “Dose-dependent effect”. In addition, the inhibition in vivo at 30 mg/kg/day in the data set with HeLa [5] turned out to be 65.8%. The figures for the “fold change (FC)” value with HeLa [6] and in the data set on HeLa [7] were 2.3 and 3, respectively. Besides, the inhibition entry in the data set on HeLa [11] and with HeLa [14] was “Active” each time. In addition, the IC50 in the data set with HUVEC stood at 1520 nM. Besides, in the data set with HeLa [16], the outcome was Active. Further, in the data set with HeLa [17], the inhibition at 0.5 µM was 88%.
